According to ChEMBL document CHEMBL1789904, “Imaging of Plasmodium liver stages to drive next-generation antimalarial drug discovery” (Science, 2011):
“And” between values parts separate entries of the source, which are not always exact repeats. Equal entries are not always repeated.

Test system: Plasmodium yoelii
Test: NOVARTIS: Antimalarial liver stage activity measured as reduction in Plasmodium yoelii schizont area in HepG2-A16-CD81 cells by immuno-fluorescence, and median schizont size at 10uM compound concentration
Format: functional, organism-based
Outline: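 Host and parasite nuclei stained with Hoechst 33342, parasites with αPyHSP70 antibody; 25 images per well by high-content imaging; median parasite (schizont) area measured by automated image analysis, ~50 schizonts per experiment, two or more independent experiments.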

[1] = Plasmodium yoelii, HepG2-A16-CD81

Structure (SMILES) | Schizont size | IC50 [1] | IC50 (hepg2-a16-cd81)
CCOc1ccc(N(C(=O)C2COc3ccccc3O2)C(C(=O)NC2CCCCC2)c2cn(C)nc2C)cc1 (stereo unspecified) | 191.42 um | > 10000 nM | –
COc1cncc(-c2cncc(-c3ccc(C)cc3)n2)c1 | – | > 10000 nM | –
[I-].c1ccc(CSc2scnc2[P+](c2ccccc2)(c2ccccc2)c2ccccc2)cc1 | 21.61 um | 68.5 nM | –
OC1=C2C(=Nc3ccccc3SC2c2cccs2)c2ccccc21 (stereo unspecified) | 25.89 um | 90.4 nM | –
CCCC(=O)N1CCN(c2nc(Cc3ccccc3)c3c(c2C#N)CC(C)(C)OC3)CC1 | 22.44 um | 348 nM | –
CCOC(=O)c1cnc2c3c(ccc2c1O)CCCC3 | 26.2 um | 10.8 nM | –
O=C(Cc1cccs1)N1CCN(c2ccccn2)CC1 | 189.55 um | > 10000 nM | –
COc1cccc(OC)c1C(=O)Nn1c(-c2cccc(C)c2)nc2ccccc2c1=O | – | > 10000 nM | –
Cn1cnnc1SCC(=O)Nc1ccccc1C(F)(F)F | 204.16 um | > 10000 nM | –
CC[n+]1c(C=C2C=C(C)OC(C)=C2)sc2ccccc21.[Cl-] | 25.36 um | 245 nM | –
C1CCC(NP2(NC3CCCCC3)=NP(NC3CCCCC3)(NC3CCCCC3)=NP(NC3CCCCC3)(NC3CCCCC3)=N2)CC1 | 33.82 um | 18.6 nM | –
COc1ccc2nc(C)cc(Nc3ccc(Oc4ccc(Cl)c5ccccc45)c(Cl)c3)c2c1 | 22.65 um | 267 nM | –
Cc1c(C#N)c2ccccc2n1CC(=O)Nc1ccc(Br)cc1 | 158.02 um | > 10000 nM | –
CCOC(=O)CN(N=O)C1=C(N2CC2)C(=O)c2ccccc2C1=O | 35.8 um | 480 nM | –
CCOC(=O)c1cnc2ccc(OC)cc2c1O | 30.16 um and 29.96 um | – | 135 nM and 293 nM
CCCCn1c(NN=C2C(=O)Nc3ccccc32)nc2c1c(=O)[nH]c(=O)n2C | 172.53 um | > 10000 nM | –

Structure (SMILES) | Schizont size | IC50 [1] | IC50 (hepg2-a16-cd81)
c1ccc(Nc2ccnc(Nc3ccccc3)n2)cc1 | 92.37 um | 1480 nM | –
Cc1ccc(S(=O)(=O)Nc2nc3n(n2)C(c2ccccc2)C=C(c2ccccc2)N3)cc1 (stereo unspecified) | 198.42 um | > 10000 nM | –
Cc1c(Cl)cccc1N1C(=O)C2C3c4ccccc4C(c4ccccc43)C2C1=O (stereo unspecified) | 158.75 um | > 10000 nM | –
O=C1c2ccccc2-n2c1nc1ccccc1c2=O [TRYPTANTHRIN] | 89.55 um | 225 nM | –
CC(C)c1nc(N2CCN(C(=O)Nc3ccccc3)CC2)c(C#N)c2c1COC(C)(C)C2 | 82.25 um | 1020 nM | –
CCCCC(=O)NC(c1cccc([N+](=O)[O-])c1)c1ccc2cccnc2c1O (stereo unspecified) | 23.69 um | 449 nM | –
c1ccc2c(NCCc3c[nH]cn3)c3ccccc3nc2c1 | 110.22 um | 706 nM | –
COc1cc(C(=O)Nc2ccc3nc4n(c(=O)c3c2)CCCCC4)cc(OC)c1OC | – | > 10000 nM | –
Nc1nonc1-n1nnc(C(=O)NN=Cc2ccc(F)c(Br)c2)c1-c1ccc([N+](=O)[O-])cc1 | 246.12 um | > 10000 nM | –
Oc1cccc(Nc2nc(NCC3CCCO3)c3ccccc3n2)c1 (stereo unspecified) | 74.32 um | 1040 nM | –
COc1ccc(C(NC(=O)c2cccnc2)c2cc(Cl)c3cccnc3c2O)cc1 (stereo unspecified) | 21.08 um | 542 nM | –
OC(CNC1CCCCC1)Cn1c2ccccc2c2ccccc21 (stereo unspecified) | 143.41 um | 3920 nM | –
Cc1cc(OC(C)C(=O)N2CCc3ccccc32)ccc1Cl (stereo unspecified) | 59.6 um | 776 nM | –
CN(Cc1ccccc1)C(=O)CSc1nc(NCc2ccccc2)c2ccccc2n1 | 67.84 um | 7.13 nM | –
Clc1ccccc1-c1nc([P+](c2ccccc2)(c2ccccc2)c2ccccc2)c(N2CCOCC2)o1 | 20.56 um | 95.6 nM | –
Cc1cn2c3ccccc3n(CCN3CCCC3)c2n1 | 126.09 um | 1070 nM | –
